The results in this text go back to ChEMBL document CHEMBL1126604, “Synthesis and antiviral activity of 5-thien-2-yl-2'-deoxyuridine analogues” (1993).

What all share (format): functional
For experiment [1], the system named is Cytomegalovirus. As to the kind of experiment: Minimum inhibitory concentration required to reduce cytomegalo virus (CMV (AD-169)) virus-induced cytopathicity by 50%. The conditions noted are these: Human betaherpesvirus 5. (Damage to the host cells serves as the signal in cytopathic effect assays.)
Experiment [2] concerns Cytomegalovirus. The experiment can be described thus: Minimum inhibitory concentration required to reduce cytomegalo virus (CMV (Davis)) virus-induced cytopathicity by 50%. As to conditions: Human betaherpesvirus 5.
Experiment [3] concerns Human alphaherpesvirus 1. The experiment can be described thus: Minimum inhibitory concentration required to reduce herpes simplex virus-1 (HSV-1 (KOS)) virus-induced cytopathicity by 50%.
The test system of experiment [4] is Human alphaherpesvirus 2. As to the kind of experiment: Minimum inhibitory concentration required to reduce herpes simplex virus-2 (HSV-2 (G)) virus-induced cytopathicity by 50%.
Experiment [5] relates to Human alphaherpesvirus 1. The experiment can be described thus: Minimum inhibitory concentration required to reduce thymidine kinase deficient-HSV-1 (B2006) virus-induced cytopathicity by 50%.
The test system of experiment [6] is Human alphaherpesvirus 1. As to the kind of experiment: Minimum inhibitory concentration required to reduce thymidine kinase deficient-HSV-1 (VMW 1837) virus-induced cytopathicity by 50%.
Experiment [7] relates to Human alphaherpesvirus 3. The experiment can be described thus: Minimum inhibitory concentration required to reduce TK-VZV (07-1) virus-induced cytopathicity by 50%.
For experiment [8], the system named is Human alphaherpesvirus 3. As to the kind of experiment: Minimum inhibitory concentration required to reduce TK-VZV (YS/R) virus-induced cytopathicity by 50%.
The subject of experiment [9] is Vesicular stomatitis virus. As to the kind of experiment: Minimum inhibitory concentration required to reduce VSV virus-induced cytopathicity by 50%.
Experiment [10] deals with Vaccinia virus. The experiment can be described thus: Minimum inhibitory concentration required to reduce vaccinia virus (VV) virus-induced cytopathicity by 50%. As to conditions: Orthopoxvirus vaccinia.
Experiment [11] deals with Human alphaherpesvirus 3. The experiment can be described thus: Minimum inhibitory concentration required to reduce Varicella-Zoster virus (VZV (Oka)) virus-induced cytopathicity by 50%.
Experiment [12] relates to Cell line. As to the kind of experiment: Minimum concentration required to cause a microscopically detectable alteration of cell morphology. The conditions noted are these: Homo sapiens. The essentials:
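Cytotoxicity read as the minimum concentration causing a microscopically detectable alteration of normal cell morphology. Cells were human embryonic skin-muscle (E6SM) or human embryonic lung (HEL), seeded in 96-well plates.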

A short description of experiment [13]: Minimum inhibitory concentration required to reduce virus-induced cell growth by 50%. As to conditions: Homo sapiens.
Experiment [14] concerns Human alphaherpesvirus 1. As to the kind of experiment: Minimum inhibitory concentration required to reduce herpes simplex virus-1 (HSV-1 (McIntyre)) virus-induced cytopathicity by 50%.
The test system of experiment [15] is Human alphaherpesvirus 2. The experiment can be described thus: Minimum inhibitory concentration required to reduce herpes simplex virus-2 (HSV-2 (Lyons)) virus-induced cytopathicity by 50%.
Experiment [16] concerns Human alphaherpesvirus 1. As to the kind of experiment: Minimum inhibitory concentration required to reduce herpes simplex virus-1 (HSV-1 (F)) virus-induced cytopathicity by 50%.
The subject of experiment [17] is Human alphaherpesvirus 2. As to the kind of experiment: Minimum inhibitory concentration required to reduce herpes simplex virus-2 (HSV-2 (196)) virus-induced cytopathicity by 50%.

Converted amounts (≈) assume the structure as drawn. Bounds are passed on as bounds.

In the case of `C=Cc1ccc(-c2cn([C@H]3C[C@H](O)[C@@H](CO)O3)c(=O)[nH]c2=O)s1`, the MIC in experiment [1] was over 1 µg/mL; in experiment [2] it was over 1 µg/mL; in [3], 1 µg/mL (≈ 2.97 µM); in experiment [4], over 200 µg/mL; in experiment [5], over 200 µg/mL; in experiment [6] it was over 200 µg/mL. The MIC is 7 µg/mL (≈ 20.8 µM) in experiment [7]; 10 µg/mL (≈ 29.7 µM) in experiment [8]; over 200 µg/mL in experiment [9]; 70 µg/mL (≈ 208 µM) in [10]; 7 µg/mL (≈ 20.8 µM) in experiment [11]; 400 µg/mL (≈ 1190 µM) in [12]. The same molecule yielded an MIC in experiment [13] of 3.5 µg/mL (≈ 10.4 µM).
On to `O=c1[nH]c(=O)n([C@H]2C[C@H](O)[C@@H](CO)O2)cc1-c1ccc(I)s1`, for which the MIC in experiment [1] is over 40 µg/mL; in experiment [2], over 40 µg/mL; in [3], 0.04 µg/mL (≈ 0.0917 µM); in [4] it was over 40 µg/mL; in experiment [5], over 40 µg/mL; in experiment [6] it was over 40 µg/mL. Besides, the MIC in experiment [7] was 10 µg/mL (≈ 22.9 µM); in experiment [8] it was 40 µg/mL (≈ 91.7 µM); in experiment [9], over 40 µg/mL; in experiment [10], over 40 µg/mL; in experiment [11] it was 0.07 µg/mL (≈ 0.16 µM); in experiment [12], 100 µg/mL (≈ 229 µM). Further, the MIC in experiment [13] was over 50 µg/mL.
As to `Cc1ccc(-c2cn([C@H]3C[C@H](O)[C@@H](CO)O3)c(=O)[nH]c2=O)s1`, the MIC in [1] was over 40 µg/mL; in experiment [2], over 40 µg/mL; in experiment [3], 0.2 µg/mL (≈ 0.617 µM); in experiment [14], 0.7 µg/mL (≈ 2.16 µM); in experiment [4], 50 µg/mL (≈ 154 µM); in [15] it was 20 µg/mL (≈ 61.7 µM). Moreover, the MIC is 400 µg/mL (≈ 1230 µM) in experiment [5]; 150 µg/mL (≈ 462 µM) in experiment [6]; over 40 µg/mL in [7]; over 40 µg/mL in experiment [8]; over 400 µg/mL in experiment [9]; over 200 µg/mL in experiment [10]. For the same molecule, the MIC in [11] was 0.08 µg/mL (≈ 0.247 µM); in [16], 0.2 µg/mL (≈ 0.617 µM); in [12], over 200 µg/mL; in experiment [13], over 50 µg/mL; in [17], 150 µg/mL (≈ 462 µM).
With `C[Si](C)(C)C#Cc1ccc(-c2cn([C@H]3C[C@H](O)[C@@H](CO)O3)c(=O)[nH]c2=O)s1`, the MIC is over 10 µg/mL in experiment [1]; over 10 µg/mL in experiment [2]; 0.07 µg/mL (≈ 0.172 µM) in experiment [3]; over 40 µg/mL in experiment [4]; over 40 µg/mL in experiment [5]; over 40 µg/mL in experiment [6]. Besides, the MIC in experiment [7] is 21 µg/mL (≈ 51.7 µM); in [8], 20 µg/mL (≈ 49.2 µM); in experiment [9], over 40 µg/mL; in experiment [10] it was over 40 µg/mL; in [11], 0.2 µg/mL (≈ 0.492 µM); in experiment [12] it was 100 µg/mL (≈ 246 µM). This molecule showed an MIC in experiment [13] of 10 µg/mL (≈ 24.6 µM).
